Values after ≈ are worked out from the molar mass of the structure shown.
Legend:
Staphylococcus aureus [1] = experiment: Bactericidal activity against methicillin-resistant Staphylococcus aureus USA300 assessed as time required to reduce bacterial inoculum to zero colony forming units at 3 times MIC by time kill assay; assay type: functional
How it was run: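 Samples taken at 2, 4, 6, 8, 10, 12 and 24 h were serially diluted in PBS and plated on trypticase soy agar. Viable CFU/mL were counted after at least 16 h at 37 °C.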

HaCaT [2] = experiment: Cytotoxicity against human HaCaT cells assessed as cell viability up to 16 ug/ml after 2 hrs by MTS assay; assay type: cell-based
How it was run: (§1)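 HaCaT keratinocytes were grown in DMEM with 10% FBS at 37 °C, 5% CO₂. They were exposed in triplicate to 8–256 μg/mL for 2 h, then MTS was added. Background-corrected absorbance was expressed as % viability relative to a DMSO vehicle control.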

Staphylococcus aureus [3] = experiment: Antimicrobial activity against methicillin-resistant Staphylococcus aureus RCMB 2658 clinical isolate after 20 hrs by broth microdilution method; assay type: functional; details: RCMB 2658, 20 h
How it was run: (§2)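 CLSI broth microdilution in cation-adjusted Mueller Hinton broth. Compounds were serially diluted in triplicate and plates held at 37 °C for 20 h. MIC was taken by eye as the lowest concentration with no visible growth, and the average of the triplicate determinations is reported.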

[4] = Aqueous solubility of the compound in PBS after 2 hrs by turbidity assay; assay type: physicochemical
How it was run: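 Serial dilutions were made […] and diluted 100-fold into PBS. After 2 h, turbidity was read at 540 nm with pre-addition background subtracted. Turbidity was taken as absorbance > blank mean + 3 SD. Solubility limit is the highest concentration with no turbidity.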

Rattus norvegicus [5] = experiment: Elimination rate constant in Sprague-Dawley rat plasma at 50 mg/kg administered via oral gavage by LC/MS/MS analysis; assay type: ADME, organism-based; details: in vivo
How it was run: (§3)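 Male naive Sprague-Dawley rats (n = 3) received a single 50 mg/kg oral gavage dose in 5% ethanol, 45% PEG 400, 50% water. Blood was collected into EDTA-K2 tubes over 24 h post dose. Plasma was protein-precipitated with acetonitrile and parent was quantified by LC/MS/MS to derive PK parameters.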

Enterococcus faecium [6] = experiment: Bactericidal activity against vancomycin-resistant Enterococcus faecium ATCC 700221 after 20 hrs by broth microdilution method; assay type: functional; details: ATCC 700221, 20 h
[7] = Cmax in Sprague-Dawley rat plasma at 50 mg/kg administered via oral gavage measured 24 hrs post dose by LC/MS/MS analysis; assay type: ADME, organism-based; parameters: dose 50 mg/kg, route oral; how it was run: as §3
[8] = Mean residence time in Sprague-Dawley rat plasma at 50 mg/kg administered via oral gavage measured 24 hrs post dose by LC/MS/MS analysis; assay type: ADME, organism-based; how it was run: as §3
Staphylococcus aureus [9] = experiment: Antimicrobial activity against methicillin-resistant Staphylococcus aureus USA400 NRS123 clinical isolate after 20 hrs by broth microdilution method; assay type: functional; details: USA400 NRS123, 20 h; how it was run: as §2
Staphylococcus aureus [10] = experiment: Bactericidal activity against methicillin-resistant Staphylococcus aureus USA300 NRS384 clinical isolate after 20 hrs by broth microdilution method; assay type: functional; details: USA300 NRS384, 20 h
Staphylococcus aureus [11] = experiment: Bactericidal activity against methicillin-resistant Staphylococcus aureus NRS119 clinical isolate after 20 hrs by broth microdilution method; assay type: functional; details: NRS119, 20 h
Staphylococcus aureus [12] = experiment: Antimicrobial activity against methicillin-resistant Staphylococcus aureus USA200 NRS383 clinical isolate after 20 hrs by broth microdilution method; assay type: functional; details: USA200 NRS383, 20 h; how it was run: as §2
Staphylococcus aureus [13] = experiment: Bactericidal activity against methicillin-resistant Staphylococcus aureus USA400 NRS123 clinical isolate after 20 hrs by broth microdilution method; assay type: functional; details: USA400 NRS123, 20 h
Staphylococcus aureus [14] = experiment: Antimicrobial activity against methicillin-resistant Staphylococcus aureus NRS119 clinical isolate after 20 hrs by broth microdilution method; assay type: functional; details: NRS119, 20 h; how it was run: as §2
[15] = Apparent permeability across basolateral to apical side in human Caco2 cells at pH 7.4 after 2 hrs by LC/MS/MS analysis; details: Caco-2, pH 7.4
[16] = Total AUC in Sprague-Dawley rat plasma at 50 mg/kg administered via oral gavage measured 24 hrs post dose by LC/MS/MS analysis; assay type: ADME, organism-based; parameters: dose 50 mg/kg, route oral, time AUCmax; how it was run: as §3
[17] = AUClast in Sprague-Dawley rat plasma at 50 mg/kg administered via oral gavage measured 24 hrs post dose by LC/MS/MS analysis; assay type: ADME, organism-based; parameters: dose 50 mg/kg, time 0 - last, route oral; how it was run: as §3
Staphylococcus aureus [18] = experiment: Bactericidal activity against methicillin-resistant Staphylococcus aureus USA100 NRS382 clinical isolate after 20 hrs by broth microdilution method; assay type: functional; details: USA100 NRS382, 20 h
HaCaT [19] = experiment: Cytotoxicity against human HaCaT cells assessed as cell viability up to 64 ug/ml after 2 hrs by MTS assay; assay type: cell-based; how it was run: as §1
Staphylococcus aureus [20] = experiment: Antimicrobial activity against methicillin-resistant Staphylococcus aureus USA300 NRS384 clinical isolate after 20 hrs by broth microdilution method; assay type: functional; details: USA300 NRS384, 20 h; how it was run: as §2
Staphylococcus aureus [21] = experiment: Bactericidal activity against vancomycin-resistant Staphylococcus aureus 10 clinical isolate after 20 hrs by broth microdilution method; assay type: functional; details: isolate 10, 20 h
[22] = Ratio of non toxic dose for cytotoxicity against human HaCaT cells to MIC for methicillin-resistant Staphylococcus aureus RCMB 2658 clinical isolate; assay type: toxicity, cell-based
How it was run: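 HaCaT keratinocytes in DMEM with 10% FBS at 37 °C, 5% CO2, exposed for 2 h to 8–256 μg/mL, then MTS read-out. Viability is given as a percentage of the DMSO control, in triplicate. The highest non-toxic concentration is divided by the MRSA MIC.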

[23] = Efflux ratio of apparent permeability from basolateral to apical side over apical to basolateral side in human Caco2 cells after 2 hrs by LC/MS/MS analysis; assay type: ADME, cell-based; details: Caco-2
How it was run: (§4)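 Caco-2 cells were grown and differentiated for 3 weeks, fed every 2 days. Compound was added to the apical or basolateral side and measured on the opposite side after 2 h by LC/MS/MS. Apical buffer was pH 6.5 transport buffer (glucose, 10 mM HEPES, HBSS) with 100 μM Lucifer yellow; basolateral buffer was pH 7.4. Lucifer yellow fluorescence checked monolayer integrity. Papp = (dQ/dt)/C₀A; efflux ratio = Papp(B→A)/Papp(A→B).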

Staphylococcus aureus [24] = experiment: Antimicrobial activity against methicillin-sensitive Staphylococcus aureus NRS72 clinical isolate after 20 hrs by broth microdilution method; assay type: functional; details: NRS72, 20 h; how it was run: as §2
Staphylococcus aureus [25] = experiment: Antimicrobial activity against vancomycin-resistant Staphylococcus aureus 10 clinical isolate after 20 hrs by broth microdilution method; assay type: functional; details: isolate 10, 20 h; how it was run: as §2
[26] = Apparent permeability across apical to basolateral side in human Caco2 cells at pH 6.5 after 2 hrs by LC/MS/MS analysis; assay type: ADME, cell-based; details: Caco-2, pH 6.5; how it was run: as §4
Staphylococcus aureus [27] = experiment: Bactericidal activity against methicillin-sensitive Staphylococcus aureus NRS72 clinical isolate after 20 hrs by broth microdilution method; assay type: functional; details: NRS72, 20 h
[28] = Tmax in Sprague-Dawley rat plasma at 50 mg/kg administered via oral gavage measured 24 hrs post dose by LC/MS/MS analysis; assay type: ADME, organism-based; how it was run: as §3
Enterococcus faecium [29] = experiment: Antimicrobial activity against vancomycin-resistant Enterococcus faecium ATCC 700221 after 20 hrs by broth microdilution method; assay type: functional; details: ATCC 700221, 20 h; how it was run: as §2
Staphylococcus aureus [30] = experiment: Antimicrobial activity against methicillin-resistant Staphylococcus aureus USA100 NRS382 clinical isolate after 20 hrs by broth microdilution method; assay type: functional; details: USA100 NRS382, 20 h; how it was run: as §2
Rattus norvegicus [31] = experiment: Half life in Sprague-Dawley rat plasma at 50 mg/kg administered via oral gavage measured 24 hrs post dose by LC/MS/MS analysis; assay type: ADME, organism-based; details: in vivo; how it was run: as §3
Staphylococcus aureus [32] = experiment: Bactericidal activity against methicillin-resistant Staphylococcus aureus USA200 NRS383 clinical isolate after 20 hrs by broth microdilution method; assay type: functional; details: USA200 NRS383, 20 h
Staphylococcus aureus [33] = experiment: Potency index, ratio of vancomycin MIC to compound MIC for methicillin-resistant Staphylococcus aureus RCMB 2658 clinical isolate; assay type: functional

With `CCCCc1ccc(-c2nc(C)c(/C(C)=N/NC(=N)N)s2)cc1` the Time (Staphylococcus aureus [1]) was 6 h, the Activity (HaCaT [2]) was “Non-toxic” and the MIC (Staphylococcus aureus [3]) was 4.8 µg/mL (≈ 14.6 µM).
Compound `Cc1nc(-c2ccc(/C=C/C3CCCCC3)cc2)sc1-c1ccnc(N)n1` has an MIC (Staphylococcus aureus [3]) of 3.12 µg/mL (≈ 8.29 µM).
With `CCCCc1ccc(-c2nc(C)c(-c3ccn4ncnc4n3)s2)cc1` the MIC (Staphylococcus aureus [3]) was greater than 25 µg/mL.
Compound `CCCCc1ccc(-c2nc(C)c(-c3ccnc(NC(=N)N)n3)s2)cc1` has an MIC (Staphylococcus aureus [3]) of 1.56 µg/mL (≈ 4.26 µM).
`Cc1nc(-c2ccc(C3=CCCC3)cc2)sc1-c1ccnc(N)n1` showed a solubility kinetic at 2 h [4] of 35 µM (≈ 11.7 µg/mL) and an MIC (Staphylococcus aureus [3]) of 3.12 µg/mL (≈ 9.33 µM).
With `Cc1nc(-c2ccc(-c3ccco3)cc2)sc1-c1ccnc(N)n1` the solubility kinetic at 2 h [4] was 14 µM (≈ 4.68 µg/mL) and the MIC (Staphylococcus aureus [3]) was 8.7 µg/mL (≈ 26 µM).
`CCCCc1ccc(-c2nc(C)c(-c3ccnc(NN)n3)s2)cc1` showed a Kel (Rattus norvegicus [5]) of 0.19 h⁻¹, an MBC (Enterococcus faecium [6]) of 8 µg/mL (≈ 23.6 µM) and a Cmax [7] of 9330 ng/mL. The MRT [8] was 7.74 h, the Time (Staphylococcus aureus [1]) was 2 h and the MIC (Staphylococcus aureus [9]) was 2 µg/mL (≈ 5.89 µM). It also gave an MBC (Staphylococcus aureus [10]) of 2 µg/mL (≈ 5.89 µM), an MBC (Staphylococcus aureus [11]) of 2 µg/mL (≈ 5.89 µM) and an MIC (Staphylococcus aureus [12]) of 2 µg/mL (≈ 5.89 µM). For the same compound, the MBC (Staphylococcus aureus [13]) was 2 µg/mL (≈ 5.89 µM), the MIC (Staphylococcus aureus [14]) was 2 µg/mL (≈ 5.89 µM) and the Papp B→A at 2 h [15] was 2.8 ×10⁻⁶ cm/s. The AUC at 24 h [16] was 100 µg·h/mL, the AUC(0-t) at 24 h [17] was 83200 ng·h/mL and the MBC (Staphylococcus aureus [18]) was 4 µg/mL (≈ 11.8 µM). For the same compound, the Activity (HaCaT [19]) was “Non-toxic”, the MIC (Staphylococcus aureus [20]) was 2 µg/mL (≈ 5.89 µM) and the solubility kinetic at 2 h [4] was 55 µM (≈ 18.7 µg/mL). It also gave an MBC (Staphylococcus aureus [21]) of 2 µg/mL (≈ 5.89 µM), a selectivity ratio [22] of 160 and an efflux ratio at 2 h [23] of 1.8. The MIC (Staphylococcus aureus [24]) was 2 µg/mL (≈ 5.89 µM), the MIC (Staphylococcus aureus [25]) was 1 µg/mL (≈ 2.95 µM) and the Papp A→B at 2 h [26] was 1.6 ×10⁻⁶ cm/s. The MBC (Staphylococcus aureus [27]) was 8 µg/mL (≈ 23.6 µM), the Tmax [28] was 4.67 h and the MIC (Enterococcus faecium [29]) was 2 µg/mL (≈ 5.89 µM). It also gave an MIC (Staphylococcus aureus [3]) of 0.4 µg/mL (≈ 1.18 µM), an MIC (Staphylococcus aureus [30]) of 2 µg/mL (≈ 5.89 µM) and a t1/2 (Rattus norvegicus [31]) of 8.24 h. It also gave an MBC (Staphylococcus aureus [32]) of 2 µg/mL (≈ 5.89 µM).
For `Cc1nc(-c2ccc(C=C3CCCC3)cc2)sc1-c1ccnc(N)n1`, the MIC (Staphylococcus aureus [3]) was 1.17 µg/mL (≈ 3.36 µM).
Work on `CCCCc1ccc(-c2nc(C)c(-c3ccnc(-c4cccnc4)n3)s2)cc1` yielded an MIC (Staphylococcus aureus [3]) of 17.2 µg/mL (≈ 44.5 µM).
Compound `Cc1nc(-c2ccc(-c3ccsc3)cc2)sc1-c1ccnc(N)n1` has a solubility kinetic at 2 h [4] of 8.5 µM (≈ 2.98 µg/mL) and an MIC (Staphylococcus aureus [3]) of 6.25 µg/mL (≈ 17.8 µM).
With `CCCCc1ccc(-c2nc(C)c(-c3ccnc(-n4cccn4)n3)s2)cc1` the MIC (Staphylococcus aureus [3]) was greater than 25 µg/mL.
With `Cc1nc(-c2ccc(/C3=C/CCCCCC3)cc2)sc1-c1ccnc(N)n1` the MIC (Staphylococcus aureus [3]) was 5.6 µg/mL (≈ 14.9 µM).
In the case of `CCCCc1ccc(-c2nc(C)c(-c3ccnc(N)n3)s2)cc1`, the Papp B→A at 2 h [15] is reported as 17 ×10⁻⁶ cm/s, the solubility kinetic at 2 h [4] is reported as 42 µM (≈ 13.6 µg/mL) and the efflux ratio at 2 h [23] is reported as 1.1. It also gave a Papp A→B at 2 h [26] of 14.9 ×10⁻⁶ cm/s and an MIC (Staphylococcus aureus [3]) of 3.12 µg/mL (≈ 9.62 µM).
In the case of `Cc1nc(-c2ccc(C3=CCCCC3)cc2)sc1-c1ccnc(N)n1`, the Ratio (Staphylococcus aureus [33]) is reported as 1, the solubility kinetic at 2 h [4] is reported as 37 µM (≈ 12.9 µg/mL) and the MIC (Staphylococcus aureus [3]) is reported as 0.78 µg/mL (≈ 2.24 µM).

From ChEMBL document CHEMBL3826892, “Second-Generation Phenylthiazole Antibiotics with Enhanced Pharmacokinetic Properties” (J Med Chem, 2016)
